Bioassay records: PubChem, several laboratories
hERG rescue: hERG (human) protection from proarrhythmic block; AID 1511; activation (rescue from dofetilide block), less the hit threshold, % at 10 µM; CHO-hERG, FluxOR thallium flux, dofetilide IC70 present; Q12809; 0.51% of 310,000 active;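 active = activation above the mean of controls blocked by dofetilide plus 5 SD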;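 note: thallium influx through hERG after potassium depolarization seen as dye fluorescence rise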
KCNQ1 act: potentiators or activators of human KCNQ1 potassium channel. P51787. CHO-K1 KCNQ1, thallium flux FluxOR fluorescence; active compounds read high. B-score at 10 µM. 0.35% of 310,000 active. AID 2648;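 active = fluorescence ratio B-score, a plate-corrected score, at least three library SD, with initial intensity B-score within 5 SD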
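Doses: Single concentration per compound, DMSO matched to controls | Test system: KCNQ1-transfected CHO-K1 cells | Timing: 90 min dye loading and 20 min compound exposure, both at room temperature | Measured by: Kinetic FluxOR thallium fluorescence, 10-s 1-Hz baseline, 110-s post-stimulus read | Medium: Assay buffer with matched DMSO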
PHOSPHO1 inh: blocks human PHOSPHO1 phosphatase activity; AID 1565; recombinant PHOSPHO1, absorbance phosphatase assay; inhibition, % at 13.3 µM; 1.1% of 290,000 active; in the data active = inhibition above about 60%
KCNK3 block: human KCNK3 channel inhibition, primary screen | O14649 | CHO-KCNK3 thallium flux, FluxOR fluorescence; active compounds read low | B-score at 10 µM | 0.84% of 340,000 active;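 active = B-score under library mean minus 4 SD, starting fluorescence ratio at most library mean plus 5 SD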;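 note: more negative B-score means stronger inhibition of thallium flux through KCNK3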
KCNQ1 block: human KCNQ1 channel inhibition. CHO-K1 KCNQ1, FluxOR thallium flux fluorescence; active compounds read high. B-score at 10 µM. 1.3% of 310,000 active;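 active = compounds whose thallium flux B-score, printed positive for inhibition, exceeds three library SD while starting fluorescence stays within three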;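 note: channel opened by potassium depolarization with thallium stimulus after 20 min compound exposure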
KCNK9 block: inhibitors of human KCNK9 two-pore domain potassium channel. Q9NPC2. B-score at 10 µM. AID 488922. 1.2% of 310,000 active. HEK293 KCNK9, FluxOR thallium flux fluorescence; active compounds read low;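 active = ratio B-score over 3 SD below the library mean, with starting fluorescence within 5 SD of its mean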;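 note: negative B-score means less thallium flux so channel inhibition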
KCNK9 block conf: human KCNK9 inhibitor confirmation; shares compounds with KCNK9 block; inhibition, % at 10 µM; HEK293 KCNK9 cells, FluxOR thallium flux fluorescence; 43% of 4,900 active;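 active = thallium signal inhibited by more than 5 SD of the compound-free buffer control wells, on both duplicate plates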
Kir2-1 spec: mouse Kir2.1 off-target activity of KCNK9 modulators; shares compounds with KCNK9 block; Kir2.1 cells, FluxOR thallium flux fluorescence; inhibition, % at 10 µM; 4% of 4,900 active; AID 492993;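 active = thallium signal drop more than 5 SD beyond the mean of the no-compound control wells, seen in both duplicate plates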;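 note: signal is fluorescence rise after thallium addition divided by baseline fluorescence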
Target sequence (P35561 whole entry, looked up): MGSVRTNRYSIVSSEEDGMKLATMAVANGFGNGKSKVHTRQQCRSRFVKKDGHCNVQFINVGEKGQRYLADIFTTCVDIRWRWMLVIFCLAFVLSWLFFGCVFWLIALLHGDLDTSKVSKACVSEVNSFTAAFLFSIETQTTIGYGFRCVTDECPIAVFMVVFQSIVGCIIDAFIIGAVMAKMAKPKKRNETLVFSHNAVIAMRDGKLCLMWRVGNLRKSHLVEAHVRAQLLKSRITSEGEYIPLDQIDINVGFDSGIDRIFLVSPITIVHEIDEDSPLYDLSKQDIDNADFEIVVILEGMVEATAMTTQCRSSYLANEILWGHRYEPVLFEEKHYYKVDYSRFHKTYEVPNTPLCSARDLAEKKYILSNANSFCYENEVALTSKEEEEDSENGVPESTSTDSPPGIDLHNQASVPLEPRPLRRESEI
KCNK9 uninduced: second check of KCNK9 modulator effects in non-induced HEK293 cells | shares compounds with KCNK9 block | FluxOR thallium flux | inhibition, % at 10 µM | 40% of 4,900 active;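 active = thallium signal drop beyond 5 SD of the untreated control mean, on both duplicate plates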
A number is an active result; n = inactive; x = not tested or not shown; ! = a repeat was not active. An excerpt weighted towards active compounds, which were near 4% of everything screened.

SMILES | hERG rescue | KCNQ1 act | PHOSPHO1 inh | KCNK3 block | KCNQ1 block | KCNK9 block | KCNK9 block conf | Kir2-1 spec | KCNK9 uninduced
CCOC(=O)c1cc(-c2ccc(/C=C3/C(=O)N(c4ccc(C(=O)O)cc4)N=C3C)o2)ccc1Cl | n | n | n | n | n | n | n | n | n
COc1ccc(-c2csc(Nc3ccccc3)[n+]2Cc2ccccc2)cc1 | n | n | n | n | n | -9.4 | 46% | n | 27%
CCC(=O)Nc1ccc(C(=O)Cn2nc(C(=O)O)c3ccccc3c2=O)cc1 | x | x | n | x | x | x | x | x | x
COc1ccc(OC)c(CN2CCN(Cc3cccc4ccccc34)CC2)c1 | n | n | n | n | n | n | n | n | n
COc1cc(CNCCNC(=O)c2cccs2)cc(OC)c1OC | n | n | n | n | n | n | x | x | x
CCOCc1c(C(=O)NC2=Nc3ccccc3NC(CC)=C2C(=O)OCC)oc2ccccc12 | n | n | n | n | n | -16 | 47% | n | n
O=C(Nc1ccncc1)c1c(F)c(F)c(F)c(F)c1F | n | n | x | n | n | -11 | 36% | n | 28%
Cc1ccccc1OCCOc1cccc(/C=N/NC(=O)Cc2nnc(N)s2)c1 | n | n | n | n | n | n | x | x | x
c1ccc(OCCN2CCN(Cc3nc(-c4ccc5c(c4)OCO5)no3)CC2)cc1 | n | n | n | n | n | n | n | n | n
CCNC(=S)NN=C1c2ccccc2-c2ccccc21 | n | n | n | n | n | n | x | x | x
O=C(c1cccnc1)N1CCN(c2ccc([N+](=O)[O-])cc2Cl)CC1 | n | n | n | n | n | n | x | x | x
CCC1=NN2C(=N)/C(=C\c3cccn3-c3ccc(Cl)cc3)C(=O)N=C2S1 | n | n | n | n | n | n | n | n | n
CCOc1cc(CNCCSc2nnnn2C)cc(Br)c1OCc1ccccc1F | n | n | n | n | n | -9.5 | n | n | 32%
Cc1ccc(CNC(=O)C2CCCN(S(=O)(=O)N3CC(C)CC(C)C3)C2)cc1 (configuration not stated) | n | n | n | n | n | n | n | n | n
Cc1ccccc1OCc1n(CC(=O)OC2CC(C)CCC2C(C)C)c2ccccc2[n+]1C (configuration not stated) | n | n | n | -12.9 | 8! | -16.7 | 70.0% | 78.0%! | n
COc1ccc(-c2csc3nc[nH]c(=O)c23)cc1OC | n | n | n | n | n | n | x | x | x
COc1ccc(Nc2ccnc3ccccc23)cc1 | n | n | n | n | n | n | x | x | x
O=C(Nc1ccccc1N1CCOCC1)C1=COCCO1 | n | n | x | n | n | n | x | x | x
O=S(=O)(NCCSc1ccc(Cl)cc1)c1ccc(F)cc1 | n | n | n | n | n | n | x | x | x
S=C(NCC1CCCO1)N1CCN(c2nc(-c3ccccc3)cs2)CC1 (configuration not stated) | n | n | n | n | n | n | x | x | x
Cc1c2ccccc2cc[n+]1CCCS(=O)(=O)[O-] | n | n | n | n | n | n | x | x | x
O=C(NCCc1ccccc1)c1ccc2c(c1)OCCO2 | n | n | n | n | n | n | n | n | n
CN(Cc1c(F)cccc1Cl)C(=O)c1cc2ccccc2o1 | n | n | n | n | n | n | x | x | x
C=CCc1ccc(OC)c(OC)c1 | n | n | n | n | n | n | x | x | x
COC(=O)C(C)N(C(=O)c1ccc(Cl)cc1)c1c(C)cccc1C (configuration not stated) | n | n | n | n | n | n | x | x | x
